This note sets out measurements from ChEMBL document CHEMBL2311397, “Design and synthesis of cyclopropylamide analogues of combretastatin-A4 as novel microtubule-stabilizing agents” (J Med Chem, 2013).

Broadly, the IC50 is the midpoint of a concentration-inhibition curve. Low readings indicate higher potency, high ones lower potency. As a reminder, the EC50 is the midpoint of the concentration-response curve.

Data set [1] concerns A549. Nature of the data set: Induction of apoptosis in human A549 cells assessed as necrotic cells at 10 uM after 24 hrs by annexin V-FITC/propidium iodide staining-based flow cytometry (reference value: 2.76%). The format is functional. A general note: Flow cytometry measures light scatter and fluorescence of single cells or particles in a stream.
In data set [2] the test system is A549. Kind of data set: Cell cycle arrest in human A549 cells assessed as accumulation at S phase at 10 uM after 24 hrs by propidium iodide staining-based flow cytometry (reference value: 9.12 %). The format is functional.
For data set [3], the target named is T1, Tubulin (Homo sapiens) (UniProt P68371+Q9H4B7+P0DPH7+P68366+Q13509+Q71U36+P04350+Q3ZCM7+P07437+P68363+Q9BQE3+Q6PEY2+Q13885+Q9BVA1+Q9BUF5). Nature of the data set: Activation of tubulin (unknown origin) polymerization at 10 uM. The format is protein-complex assay. The gist of the method:
(§1)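 Purified brain tubulin (kit), final 3.0 mg/mL, in 80.0 mM PIPES sesquisodium pH 6.9, 2.0 mM MgCl2, 0.5 mM EGTA, 1 mM GTP, 10.2% glycerol; components prewarmed to 37 °C, reaction started by adding tubulin. A340 read each minute for 1 h. Single-point % stimulation used 10 μM compound; EC50 from 3.75, 7.5, 15, 30, 60 μM.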

The next data set deals with SW480. Kind of data set: Cytotoxicity against human SW480 cells after 48 hrs by MTT assay. The format is functional, cell-based. Particulars: Homo sapiens, SW480, 48 h. The gist of the method: (§2)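 Log-phase cells (40000–50000 cells/mL) grown in DMEM with 10% fetal calf serum (5% CO2, 37 °C) and exposed 48 h to five concentrations, 3–5 replicates. Read-out was MTT with absorbance at 570 nm; IC50 reported as mean ± SD of three independent experiments. Resistant A549 and HeLa sublines were made by stepwise paclitaxel selection; resistance index = IC50(resistant)/IC50(sensitive).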

In a further data set the test system is Mus musculus. Kind of data set: Toxicity in human A549 cells xenografted BALB/c nude mouse assessed as change in body weight at 100 to 500 mg/kg, ig. Type of data set: organism-based. More on the design: dose 100-500 mg/kg, route intragastric. Particulars: in vivo, po. Put shortly:
(§3)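 Male BALB/c nude mice, 5 weeks old (18–20 g), implanted subcutaneously in the right armpit with A549 tumor fragments (3 mm3). On day 13, at 100–200 mm3, daily intragastric dosing began: 100 or 500 mg/kg test compound, or 30 mg/kg paclitaxel, in Tween-80 diluted with saline. Vehicle given ip. Tumor volume and body weight followed; n = 6; inhibition rate at day 16.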
On the technique in general: Xenograft models place foreign cells or tissue in a host animal.

A further data set has as its target Tubulin. Nature of the data set: (§4) Activation of tubulin (unknown origin) polymerization. Type of data set: protein-complex assay, Homo sapiens. The gist of the method:
as §1

The target of data set [4] is T1, Tubulin (Homo sapiens). Described as §4. The format is protein-complex assay. The gist of the method:
as §1

Data set [5] deals with A549. Kind of data set: Antitumor activity against human A549 cells xenografted in BALB/c nude mouse assessed as tumor growth inhibition at 100 mg/kg, ig measured on day 16. The format is functional. The conditions noted are these: A549, po, 384 h, route intragastric, read-out: TGI. Put shortly: as §3
For data set [6], the system named is A549. Nature of the data set: Induction of apoptosis in human A549 cells assessed as viable cells at 1 uM after 24 hrs by annexin V-FITC/propidium iodide staining-based flow cytometry (reference value: 94.08%). Type of data set: functional. Particulars: A549, 24 h, read-out: Activity.
The subject of data set [7] is A549. Nature of the data set: Antimitotic activity against human A549 cells assessed as cell mitotic arrest at 1 uM after 22 hrs by DAPI/FITC staining-based laser fluorescence confocal microscopic analysis (reference value: 1.1 %). Type of data set: functional.
The subject of data set [8] is A549. Nature of the data set: Induction of apoptosis in human A549 cells assessed as late apoptotic cells at 10 uM after 24 hrs by annexin V-FITC/propidium iodide staining-based flow cytometry (reference value: 1.02%). The format is functional.
In data set [9] the test system is A549. Nature of the data set: Cell cycle arrest in human A549 cells assessed as accumulation at S phase at 0.1 uM after 24 hrs by propidium iodide staining-based flow cytometry (reference value: 9.12 %). Type of data set: functional.
In data set [10] the test system is A549. Nature of the data set: Induction of apoptosis in human A549 cells assessed as late apoptotic cells at 5 uM after 24 hrs by annexin V-FITC/propidium iodide staining-based flow cytometry (reference value: 1.02%). Type of data set: functional.
The next data set deals with HeLa. Kind of data set: Cytotoxicity against human HeLa cells after 48 hrs by MTT assay. The format is functional, cell-based. The conditions noted are these: Homo sapiens, HeLa, 48 h. The gist of the method:
as §2
On the technique in general: Tetrazolium assays rely on reduction of a dye to a coloured formazan, in cell work by metabolically active cells.

For data set [11], the system named is A549. Nature of the data set: Cell cycle arrest in human A549 cells assessed as accumulation at G2/M phase at 0.1 uM after 24 hrs by propidium iodide staining-based flow cytometry (reference value: 2.78 %). The format is functional.
The subject of data set [12] is A549. Kind of data set: Effect on chromosomal alteration in human A549 cells at 10 uM after 22 hrs by DAPI/FITC staining-based laser fluorescence confocal microscopic analysis. Type of data set: functional, cell-based. Put shortly:
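Confocal imaging of A549 cells exposed for 22 h to compound or vehicle (0.2% DMSO final), added at 70% confluency after overnight growth. Fixation followed by 0.5% Triton X-100 permeabilization and 10% goat serum blocking; tubulin stained with FITC anti-α-tubulin (1:100, 2 h, 37 °C), nuclei counterstained with DAPI. Wide-field images taken at 10–15 random slide locations.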

The subject of data set [13] is A549. Nature of the data set: Antimitotic activity against human A549 cells assessed as cell mitotic arrest at 5 uM after 22 hrs by DAPI/FITC staining-based laser fluorescence confocal microscopic analysis (reference value: 1.1 %). Type of data set: functional.

The structures appear in SMILES notation. The source made the active and inactive calls. The calls are words filed in the database; no cut-off is given here.

Regarding `COc1cc([C@@H]2C[C@]2(CO)C(=O)Nc2ccccc2Cl)cc(OC)c1OC`, the Activity with A549 [1] was 0.83%; in the data set with A549 [2], 10.29%; on Tubulin (Homo sapiens) [3], 24.3%; with Mus musculus it was “Non-toxic”; at Tubulin (Homo sapiens) [4], “Dose-dependent effect”; with A549 [7], 37.4%. Also, the Activity in the data set on A549 [8] worked out at 2.99%; in the data set with A549 [9], 9.54%; in the data set with A549 [10], 1.36%; in the data set on A549 [11] it was 12.53%; with A549 [13], 53.1%. The IC50 in the data set on SW480 amounted to 13.2 µM; with HeLa it was 8.1 µM. Besides, at Tubulin, the EC50 was found to be 19.7 µM. The inhibition in vivo at 100 mg/kg in the data set on A549 [5] was determined as 44.6%. Besides, the viability at 1 µM in the data set with A549 [6] was 80.2%. In addition, the outcome with A549 [12] was Active.
